Results: PubChem BioAssay AID504490 (NMMLSC, 2011)
About 1,100 (0.32%) of roughly 340,000 compounds were called active. Only a selection was taken, and actives are over-represented in it overall. Values without a mark were called inactive.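 Rule for the calls: active = inhibition above a set limit, near 3 SD of compounds lacking own fluorescence (cut at about 54% in these data); inactive = the rest.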

What follows are compounds tested on beta-arrestin 1 C-terminal peptide binding to AP2 beta2-adaptin appendage (human) (assay: inhibitors of beta-arrestin/AP2 binding, primary screen, biochemical, GPCR trafficking, flow cytometry (AID 504490;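 note: plate controls were DMSO wells for no effect and 5 µM unlabelled arrestin peptide for full effect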)). Details: FITC-arrestin peptide / GST-AP2 beads, at 10 µM, active compounds read high, AP2 beta2 appendage carries R879A mutation.
Method in brief: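 system = GST-tagged AP2 beta2-adaptin appendage (R879A) on 4 µm glutathione beads | reagent = FITC-labelled arrestin peptide probe, 50 nM final | schedule = compound with beads 12 min RT, then probe 1 h RT | signal = HyperCyt-sampled flow cytometry, FL1 channel, ex 488/em 535 nm | read-out = percent response from loss of bead-bound FITC fluorescence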
For `COc1ccc(-c2nnc(-c3ccc4ccccc4c3)o2)cc1`, the inhibition was 5.64%. In the case of `CN(C)c1ccc(C2N(C)C(=O)c3ccccc3N2C)cc1` (stereo not given), the inhibition is reported as -7.07%. With `Cn1c(=O)c([N+](=O)[O-])c(Oc2ccccc2)c2ccccc21` the inhibition was 54.9% (active). `CSCC[C@H](NC(=O)N1CCn2c1nc1ccccc12)C(=O)NC1CCCCC1` gave an inhibition of -6.82%. Compound `COc1ccc(Br)cc1CN(C)CC(=O)Nc1cc(Cl)cc(Cl)c1` has an inhibition of 4.23%. For `CN(C(=O)c1cccc([N+](=O)[O-])c1)c1ccccc1C(=O)NCc1ccccc1`, the inhibition was -22.1%. `CCOc1ccc(/C=C2\SC(=S)N(NC(=O)c3ccncc3)C2=O)cc1OC` gave an inhibition of 18.7%. `COc1ccc(-c2[nH]ncc2CN(C)Cc2c(C)n[nH]c2C)c(OC)c1` showed an inhibition of 6.55%. For `NS(=O)(=O)c1ccc2nc(NC(=O)C3=COCCO3)sc2c1`, the inhibition was 58.1% (active). `Cc1cc(/C=C2/SC(=O)N(CC(=O)N3CCCC3)C2=O)c(C)n1C` showed an inhibition of -9.22%. Compound `COC(=O)[C@H](C(C)C)n1c(C)c(C(C)=O)c(C(C)=O)c1C` has an inhibition of -0.72%. `CCCn1c(O)c(CN2CCCC(C)C2)c(C)c(C#N)c1=O` (stereo not given) showed an inhibition of 11.7%. `CN=C1S/C(=C\c2c(OC)cc(OC)cc2OC)C(=O)N1C` gave an inhibition of 7.51%. `Cc1ccc(CC2C(=O)N(c3ccc(F)cc3)C(=O)C2C)cc1` (stereo not given) gave an inhibition of -10.9%. For `S=C(Nc1cccnc1)Nc1ccccn1`, the inhibition was 3.47%. For `Cc1ccc(CN2C(=O)CCC2C(=O)NCCCN2CCCCC2C)cc1` (stereo not given), the inhibition was 102% (active). With `CC(=O)N1C(=O)/C(=C2\SC(=S)N(NC(=O)c3ccc(O)cc3)C2=O)c2ccccc21` the inhibition was 7.23%. Work on `CC(=O)Nc1ccc(NC(=O)CSC2=NS(=O)(=O)c3ccccc3N2)cc1` yielded an inhibition of 22%. In the case of `Cc1ccc(OCCCCc2c(C)n[nH]c2C)cc1`, the inhibition is reported as 65.1% (active). Compound `O=C1N(Cc2ccc3c(c2)OCO3)c2ccccc2C1(O)c1c[nH]c2ccccc12` (stereo not given) has an inhibition of 2.95%. Work on `Cc1ccccc1Cn1c2ccccc2c2cnn(CC(=O)NCc3ccco3)c(=O)c21` yielded an inhibition of -0.8%. In the case of `CN(C)c1ccc(NC(=O)c2ccncc2)c2ccccc12`, the inhibition is reported as 57.2% (active). Compound `Cc1ccc(C)c(N(CC(=O)NCc2ccco2)C(=O)CCC(=O)Nc2ccccn2)c1` has an inhibition of -8.6%. With `COc1cccc(-n2c(SCC(=O)NC3CCS(=O)(=O)C3)nc3ccccc3c2=O)c1` (stereo not given) the inhibition was -2.41%. With `CCC1(C(=O)c2ccccc2)C(c2cccc([N+](=O)[O-])c2)C1(C(=O)OC)C(=O)OC` (stereo not given) the inhibition was -3.23%. In the case of `NC(=O)C1CCN(C(=O)CC2C(=O)NCCN2Cc2cccc(Oc3ccccc3)c2)CC1` (stereo not given), the inhibition is reported as 68.5% (active). With `O=C(CN1C(=O)COc2ccc(Cl)cc21)Nc1ccc(N2CCOCC2)cc1` the inhibition was 3.15%. Compound `Cc1ccc(C(=O)NC(C)c2ccccc2)cc1Br` (stereo not given) has an inhibition of -2.36%. For `CCOC(=O)N1CCN(C(=O)CNC(=O)Cc2ccc(Cl)cc2)CC1`, the inhibition was 87.5% (active). `O=CN1CCN(C(=O)c2ccc3c(c2)OCO3)CC1` gave an inhibition of -7.77%. `COC(=O)c1ccc(CSc2nc3ccccc3c(=O)n2-c2cccc(OC)c2)o1` showed an inhibition of 5.8%. `CC(=O)Nc1ccc(S(=O)(=O)N2CCN(C(=O)c3ccccc3F)CC2)cc1` was tested, and the inhibition was -16.7%. Work on `O=S(=O)(c1ccccc1)N(Cc1cccc(F)c1)c1ccccc1` yielded an inhibition of 6.33%. `Cc1ccc(C)c(NC(=S)NNC(=S)Nc2ccc(C(C)C)cc2)c1` was tested, and the inhibition was 60.6% (active). `Cc1ccccc1NC(=O)CCNS(=O)(=O)c1ccc2[nH]c(=O)oc2c1` gave an inhibition of -8.2%. In the case of `COc1cc(/C=C/C(=O)OCC(=O)c2ccccc2)cc(OC)c1OC`, the inhibition is reported as 10%. For `CCc1ccccc1N(CC(=O)NCC1CCCO1)C(=O)CCC(=O)Nc1nccs1` (stereo not given), the inhibition was -16.6%. Compound `CC(NC(=O)COC(=O)c1cc(=O)[nH]c2ccccc12)c1ccccc1` (stereo not given) has an inhibition of 11.9%. With `O=C(CN1C(=O)NC2(CCCCCC2)C1=O)NCc1ccc(F)cc1` the inhibition was 13.2%. For `CCOc1ccc(C(=O)NC2CCN(CC(=O)NCc3cccs3)CC2)cc1`, the inhibition was 54.6% (active). `Clc1cc(-c2ccc(/C=N/n3cnnc3)o2)ccc1Br` was tested, and the inhibition was 1.32%. For `CCOc1ccc(C(=O)NC2CCN(S(=O)(=O)CC)CC2)cc1`, the inhibition was 2.75%. In the case of `N#Cc1ccc(-c2ccc(Cl)cc2)nc1Oc1ccc(F)cc1`, the inhibition is reported as -5.52%. `CCOc1ccccc1Nc1ccc(C(=O)O)cc1[N+](=O)[O-]` gave an inhibition of 35.8%. `NC(=O)c1ccc(Nc2ccc3c(c2)CCC3)c([N+](=O)[O-])c1` showed an inhibition of 38.4%. `OCCN1CCOCCOCCN(CCO)CCN(CCO)CC1` gave an inhibition of -4.2%. `O=C(CCNC(=O)c1ccccc1Cl)NCc1ccco1` gave an inhibition of -2.42%. `O=C(NNc1cc(Cl)cc(Cl)c1)c1c(F)cccc1Cl` was tested, and the inhibition was -11.9%. Work on `O=C(Nc1ccccc1)N1CCN(C2c3ccccc3-c3ccccc32)CC1` yielded an inhibition of -3.43%. With `O=c1[nH]c2ccccc2n2c(-c3ccccc3)nnc12` the inhibition was 55.3% (active). `CCC(C)NC(=O)C1CCC(=O)N1Cc1ccc(C)cc1` (stereo not given) was tested, and the inhibition was 3.49%. `O=C(OCc1nc2ccccc2[nH]1)C1CCCCC1` showed an inhibition of -0.04%. `CCCCNC(=O)C1CCCN(S(=O)(=O)c2ccc(S(=O)(=O)NCC(C)C)cc2)C1` (stereo not given) gave an inhibition of 4.41%. With `Cc1ccc(CNC(=O)C2CC(=O)N(C3CCCCCCC3)C2)cc1` (stereo not given) the inhibition was 93.8% (active). `Cc1c(C2=CCN(S(=O)(=O)c3ccc(Cl)cc3)CC2)c2ccccc2n1C` gave an inhibition of 6.61%. `NS(=O)(=O)c1ccc(CNC(=O)c2cccc(Oc3ccccc3)c2)cc1` gave an inhibition of 10.4%. In the case of `COc1cc2c(cc1NC(=O)CN1CCN(S(=O)(=O)c3ccc(F)cc3)CC1)oc1ccccc12`, the inhibition is reported as 11.4%. Compound `COc1cccc(OCC(O)CNC(=O)c2oc3c(C)c(C)ccc3c2C)c1` (stereo not given) has an inhibition of 2.32%. In the case of `CC(=O)NCCNC(=O)c1cc(-c2cccc3ccccc23)nc2ccccc12`, the inhibition is reported as 60.3% (active). In the case of `Cc1ccc(NC(=O)CN2C(=O)NC(C)(c3ccc(Cl)cc3)C2=O)c(Br)c1` (stereo not given), the inhibition is reported as -0.27%.
